Sampled rows, rich in hits. Any-hit rate of the full collection: about 2.8%.
PAFAH1B2 inh: inhibitors of human PAFAH1B2; P68402; recombinant PAFAH1B2, FP-rhodamine activity probe, fluorescence polarization; inhibition, % at 3.39 µM; hit rate 1.2% among 340,000; AID 492953;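 active = inhibition above the mean of all tested compounds plus 3 SD, cut at about 24% in these data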;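 also: 0% = enzyme with DMSO and 100% = wells lacking PAFAH1B2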
mABHD4 FP: inhibitors of mouse ABHD4; inhibition, % at 8.92 µM; Q8VD66; purified mABHD4, FP-Rh probe fluorescence polarization; hit rate 0.54% among 370,000;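 active = inhibition exceeding the mean over every tested compound plus 3 SD, cut at about 30% in these data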;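 also: 0% = plate median of compound wells and 100% = S159A mutant with DMSO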
Target sequence (Q8VD66 whole entry, looked up): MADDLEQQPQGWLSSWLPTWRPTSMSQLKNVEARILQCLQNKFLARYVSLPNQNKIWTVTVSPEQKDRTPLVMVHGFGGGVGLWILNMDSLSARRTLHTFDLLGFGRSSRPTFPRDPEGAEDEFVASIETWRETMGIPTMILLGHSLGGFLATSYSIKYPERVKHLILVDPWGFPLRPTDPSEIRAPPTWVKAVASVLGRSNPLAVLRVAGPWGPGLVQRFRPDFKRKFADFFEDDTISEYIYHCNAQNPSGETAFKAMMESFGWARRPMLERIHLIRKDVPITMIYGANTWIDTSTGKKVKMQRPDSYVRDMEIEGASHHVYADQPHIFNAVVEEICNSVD
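Assay system: wild-type mouse ABHD4 protein; compound: single nominal dose of 8.92 µM, 0.89% DMSO final; schedule: 45 min + 60 min at 25 °C; measured by: FP readout, ex 525 nm / em 598 nm; evaluation: % inhibition of FP-Rh probe binding versus controls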
PAFAH2 inh: inhibitors of human PAFAH2; Q99487; recombinant PAFAH2, FP-rhodamine activity probe, fluorescence polarization; inhibition, % at 3.39 µM; hit rate 0.99% among 340,000; AID 492956;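 active = inhibition above the mean over all tested compounds plus 3 SD, cut at about 30% in these data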;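 also: inhibitors block probe labeling of enzyme so polarization drops; 0% = enzyme with DMSO and 100% = wells lacking PAFAH2 protein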
PAFAH1B3 FP inh: blocks human PAF acetylhydrolase 1B catalytic subunit 3. Q15102. hit rate 0.28% among 340,000. inhibition, % at 3.39 µM. recombinant PAFAH1B3, FP-rhodamine probe, fluorescence polarization;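 active = inhibition above the screen-wide average of all tested compounds plus 3 SD, cut at about 25% in these data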;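 also: 0% = enzyme with DMSO only and 100% = wells lacking PAFAH1B3 protein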
HTRA1 inhibitor: inhibitors of human serine peptidase HTRA1; Q92743; recombinant HTRA1, FP-rhodamine activity-based probe, fluorescence polarization; inhibition, % at 5.96 µM; hit rate 0.5% among 340,000; in the data active = inhibition above about 36%;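 also: 0% = enzyme with DMSO and 100% = wells lacking enzyme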
pPAFAH inh: inhibitors of human plasma PAF acetylhydrolase (pPAFAH). recombinant pPAFAH, FP-rhodamine probe fluorescence polarization. inhibition, % at 3.39 µM. hit rate 1.5% among 330,000. AID 463082;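 active = inhibition above the mean inhibition across the screen plus 3 SD, cut at about 25% in these data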;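 also: inhibitors block binding of the rhodamine activity-based probe so polarization drops; 0% = enzyme with DMSO and 100% = wells lacking pPAFAH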
PAFAH1B3 confirm: confirmation of human PAFAH1B3 inhibitors | shares compounds with PAFAH1B3 FP inh | inhibition, % at 3.39 µM | hit rate 30% among 390 | recombinant PAFAH1B3, FP-Rh activity-based probe, fluorescence polarization;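 active = average inhibition over triplicate runs above the hit cutoff set in the earlier primary screen, cut at about 25% in these data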;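 also: 0% = enzyme with DMSO and 100% = wells lacking PAFAH1B3 protein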
Starred values were filed as active, the others as inactive.

`O=C1C(=O)N(Cc2ccc(-c3ccc(Cl)nc3)cc2)c2ccc(OC(F)(F)F)cc21` gave mABHD4 FP 3.5.
For CCOc1ccc(NC(=O)C2C(C(=O)O)C3(Cl)C(Cl)=C(Cl)C2(Cl)C3(Cl)Cl)cc1 (stereo unspecified) the results were mABHD4 FP -2.5 and pPAFAH inh 8.1.
`CCOc1ccc(-c2csc(/C(C#N)=C\c3ccc(O)c([N+](=O)[O-])c3)n2)cc1` gave PAFAH1B2 inh 14.4, mABHD4 FP 2.8, PAFAH2 inh 18.9, PAFAH1B3 FP inh 34.6*, HTRA1 inhibitor 2.3, pPAFAH inh 21.2 and PAFAH1B3 confirm 22.3.
CCC[C@H]1[C@@H](NC(=O)C(c2ccccc2)c2ccccc2)CC[C@@]23CCCN2C(=O)CCC[C@@H]13 was read as mABHD4 FP -1.4.
`O=C(CSc1nc2ccsc2c(=O)n1CC1CCC(C(=O)O)CC1)c1ccc(Cl)cc1` (stereo unspecified) gave PAFAH1B2 inh 16.2, mABHD4 FP -13.2, PAFAH2 inh 6.0, PAFAH1B3 FP inh 26.8*, HTRA1 inhibitor -11.1, pPAFAH inh 3.0 and PAFAH1B3 confirm 3.8.
Screening CC1CCC2(CC1)CCC2NCc1ccc(Cl)cc1 (stereo unspecified) returned mABHD4 FP 4.7.
COC(=O)c1cc(-c2ccc(C(C)=O)cc2)c(=O)n2c1CCC2 was read as mABHD4 FP 3.9.
`COc1cc(OC)c(NC2=CC(=O)C(=O)c3ccccc32)cc1Cl` gave PAFAH1B2 inh 10.3, mABHD4 FP 6.1, PAFAH2 inh 11.9, PAFAH1B3 FP inh 41.9*, HTRA1 inhibitor 3.4, pPAFAH inh 11.7 and PAFAH1B3 confirm 33.4*.
For O=Cc1ccc(O)c(O)c1 the results were PAFAH1B2 inh -2.8, mABHD4 FP 3.6, PAFAH2 inh 1.3, PAFAH1B3 FP inh 9.1, HTRA1 inhibitor 2.3 and pPAFAH inh 0.8.
Cc1ccc(-c2nnc(SCC(=O)Nc3ccc(F)cc3F)n2Cc2ccco2)cc1 was read as mABHD4 FP -5.3.
For O=C1c2ccccc2S(=O)(=O)N1CCCN1C(=O)c2ccccc2S1(=O)=O the results were PAFAH1B2 inh 4.2, mABHD4 FP 6.0, PAFAH2 inh -2.2, PAFAH1B3 FP inh 29.7*, HTRA1 inhibitor -3.3 and PAFAH1B3 confirm 7.5.
For CC(=O)N(C1=C(N2CCOCC2)C(=O)c2ccccc2C1=O)c1ccc(C(=O)O)cc1 the results were PAFAH1B2 inh 5.4, mABHD4 FP -1.7, PAFAH2 inh 3.2, PAFAH1B3 FP inh 25.8*, HTRA1 inhibitor 12.7, pPAFAH inh -3.0 and PAFAH1B3 confirm 15.6.
For COC(=O)c1c[nH]c2c1-c1cc(C(=O)OCc3ccccc3)n(S(=O)(=O)c3ccc(C)cc3)c1C(=O)C2=O the results were PAFAH1B2 inh 8.6, mABHD4 FP 3.8, PAFAH2 inh 9.3, PAFAH1B3 FP inh 38.2*, HTRA1 inhibitor -0.2 and PAFAH1B3 confirm 7.8.
Screening Cc1ccccc1-c1cc2c(nn1)-c1ccccc1C2=O returned PAFAH1B2 inh 7.5, mABHD4 FP 7.6, PAFAH2 inh 14.9, PAFAH1B3 FP inh 33.9*, HTRA1 inhibitor 2.8, pPAFAH inh 1.3 and PAFAH1B3 confirm 7.4.
O=S(=O)(Nc1ccc(Cc2ccncc2)cc1)c1ccc(Cl)s1 was read as PAFAH1B2 inh 12.1, mABHD4 FP -0.7, PAFAH2 inh 5.3, PAFAH1B3 FP inh 3.6, HTRA1 inhibitor -5.9 and pPAFAH inh 13.1.
CCOC(=O)N1CCN(C(=O)C[C@H]2C[C@@]3(C(=O)OC)C(=C[C@H](COCc4ccccc4)O[C@@H]3C)N(CCc3ccc(OC)c(OC)c3)C2=O)CC1 was read as mABHD4 FP 2.3.
For C=CCn1c(NC(=O)c2ccccc2Cl)c(C#N)c2nc3ccccc3nc21 the results were PAFAH1B2 inh 17.2, mABHD4 FP -6.5, PAFAH2 inh 5.9, PAFAH1B3 FP inh 60.4*, HTRA1 inhibitor -1.2, pPAFAH inh 8.3 and PAFAH1B3 confirm 7.8.
`O=c1c(=Nc2ccccc2O)c(=O)c2ccccc12` gave PAFAH1B2 inh 9.8, mABHD4 FP 13.5, PAFAH2 inh 7.4, PAFAH1B3 FP inh 49.5*, HTRA1 inhibitor 1.9, pPAFAH inh 1.1 and PAFAH1B3 confirm 11.8.
Screening CC(=O)N(C)C1=C(N2CCOCC2)C(=O)c2ccccc2C1=O returned PAFAH1B2 inh 8.3, PAFAH2 inh 3.3, PAFAH1B3 FP inh 30.6*, HTRA1 inhibitor 8.3, pPAFAH inh 10.6 and PAFAH1B3 confirm 12.4.

Screens (PubChem)
